ChEMBL document CHEMBL3877244, “Synthesis and biological evaluation of new aryl-alkyl(alkenyl)-4-benzylpiperidines, novel Sigma Receptor (SR) modulators, as potential anticancer-agents” (Eur J Med Chem, 2016)
Activity calls are given as the source filed them. The calls are words filed in the database; no cut-off is given here.

Key:
Capan-2 = test: Cytotoxicity against human Capan2 cells assessed as reduction in cell viability after 48 hrs in presence of 10% fetal calf serum by MTS assay; assay type: functional, cell-based
Method in brief: (§1)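 Cells in exponential growth, 3×10^3 per well, in medium with 10% FCS. Capan-2, PaCa3, MDA-MB 231, SUM 159 and PC3 were grown in DMEM/Ham's F12 with glutamine 2 mM and insulin 10 µg/ml. U87 was grown in EMEM and LNCaP in RPMI, each with glutamine. Compound 0.1–100 µM, continuous exposure (24 h; 48 h for the 48 h lines). MTS, OD 490 nm. IC50 read graphically. Three independent experiments in octuplicate.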

[1] = Cytotoxicity against human U87 cells assessed as reduction in cell viability after 24 hrs in presence of 10% fetal calf serum by MTS assay; assay type: functional, cell-based, U-87MG ATCC; details: U-87 MG; method in brief: as §1
U-87MG ATCC = test: Cytotoxicity against human U87 cells assessed as reduction in cell viability after 48 hrs in presence of 10% fetal calf serum by MTS assay; assay type: functional, cell-based; method in brief: as §1
[2] = Cytotoxicity against human LNCAP cells assessed as reduction in cell viability after 24 hrs in presence of 10% fetal calf serum by MTS assay; assay type: functional, cell-based; method in brief: as §1
[3] = Cytotoxicity against human Paca3 cells assessed as decrease in cell viability under starvation condition after 24 hrs by MTS assay; assay type: functional, cell-based; details: Paca3, 24 h
Method in brief: (§2)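 Cells starved 24 h in low-glucose medium without FCS, then treated 24 h with compound in serum-free conditions. MTS read-out, OD 490 nm, expressed as percent of untreated control. IC50 read graphically from the dose-response plot. Three independent experiments in octuplicate.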

PC-3 = test: Cytotoxicity against human PC3 cells assessed as reduction in cell viability after 48 hrs in presence of 10% fetal calf serum by MTS assay; assay type: functional, cell-based; method in brief: as §1
[4] = Induction of apoptosis in human Paca3 cells assessed as necrotic cells in absence of 10% fetal calf serum at 10 uM after 24 hrs by annexin V-FITC/propidium iodide staining-based flow cytometry (reference value: 0.8 +/- 0.6%); assay type: functional
[5] = target: Sigma non-opioid intracellular receptor 1 (Cavia porcellus, UniProt Q60492); test: Displacement of [3H]-pentazocine from sigma 1 receptor in guinea pig brain cortical membrane after 120 mins by scintillation counting analysis; assay type: cell membranes
Sequence of Sigma non-opioid intracellular receptor 1 (Q60492 whole entry): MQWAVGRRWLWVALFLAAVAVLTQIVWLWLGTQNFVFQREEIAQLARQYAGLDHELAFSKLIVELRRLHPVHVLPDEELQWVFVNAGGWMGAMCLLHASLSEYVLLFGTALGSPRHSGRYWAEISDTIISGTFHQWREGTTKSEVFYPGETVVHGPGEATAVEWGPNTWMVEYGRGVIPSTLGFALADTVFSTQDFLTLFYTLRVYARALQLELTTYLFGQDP
Method in brief: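 Nonspecific binding defined with unlabeled (+)-pentazocine. Filtration, then scintillation counting. IC50 by nonlinear regression, converted to Ki by Cheng–Prusoff.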

MDA-MB-231 = test: Cytotoxicity against human MDA-MB-231 cells assessed as reduction in cell viability after 48 hrs in presence of 10% fetal calf serum by MTS assay; assay type: functional, cell-based; method in brief: as §1
[6] = Cytotoxicity against human Capan2 cells assessed as reduction in cell viability after 24 hrs in absence of 10% fetal calf serum by MTS assay; assay type: functional, cell-based; details: Capan-2, 24 h; method in brief: as §2
[7] = Cytotoxicity against human LNCAP cells assessed as reduction in cell viability after 24 hrs in absence of 10% fetal calf serum by MTS assay; assay type: functional, cell-based; method in brief: as §2
[8] = Cytotoxicity against human U87 cells assessed as reduction in cell viability after 24 hrs in absence of 10% fetal calf serum by MTS assay; assay type: functional, cell-based, U-87MG ATCC; details: U-87 MG; method in brief: as §2
[9] = Cytotoxicity against human Paca3 cells assessed as decrease in cell viability using complete medium after 24 hrs by MTS assay; assay type: functional, cell-based; details: Paca3, 24 h; method in brief: as §1
[10] = Cytotoxicity against human Capan2 cells assessed as reduction in cell viability after 24 hrs in presence of 10% fetal calf serum by MTS assay; assay type: functional, cell-based; details: Capan-2, 24 h; method in brief: as §1
[11] = target: Sigma non-opioid intracellular receptor 1 (Rattus norvegicus) (UniProt Q9R0C9); test: Antagonist activity at sigma 1 receptor in rat PC12 cells assessed as inhibition of PRE-084-mediated NGF-induced neurite outgrowth at 0.25 to 2.5 uM after 96 hrs; assay type: cell-based; details: PC-12
Sequence of Sigma non-opioid intracellular receptor 1 (Rattus norvegicus) (Q9R0C9 whole entry): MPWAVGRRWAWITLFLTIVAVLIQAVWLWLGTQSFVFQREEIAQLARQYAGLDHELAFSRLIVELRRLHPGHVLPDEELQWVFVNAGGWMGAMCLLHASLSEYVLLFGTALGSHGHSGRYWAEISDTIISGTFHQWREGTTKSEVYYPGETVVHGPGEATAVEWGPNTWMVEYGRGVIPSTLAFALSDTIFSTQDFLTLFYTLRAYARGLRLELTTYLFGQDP
Method in brief: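 PC12 cells in differentiation medium with NGF 2.5 ng/ml. The S1R agonist PRE-084 (5, 10, 25 μM; 10 mM stock in apyrogenic water) was given alone or with compound at 0.25 or 2.5 μM. NGF-induced neurite outgrowth was scored. Data are mean±sem of at least 5 experiments, each in triplicate.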

[12] = Induction of apoptosis in human Paca3 cells assessed as viable cells in presence of 10% fetal calf serum at 25 uM after 24 hrs by annexin V-FITC/propidium iodide staining-based flow cytometry (reference value: 89.9 +/- 0.1%); assay type: functional
[13] = Induction of apoptosis in human Paca3 cells assessed as early apoptotic cells in absence of 10% fetal calf serum at 10 uM after 24 hrs by annexin V-FITC/propidium iodide staining-based flow cytometry (reference value: 3.5 +/- 0.7%); assay type: functional
[14] = Induction of apoptosis in human Paca3 cells assessed as late apoptotic cells in presence of 10% fetal calf serum at 25 uM after 24 hrs by annexin V-FITC/propidium iodide staining-based flow cytometry (reference value: 4 +/- 0.8%); assay type: functional
Paca3 = test: Induction of apoptosis in human Paca3 cells at 25 uM after 24 hrs in presence of 10% fetal calf serum by TUNEL assay; assay type: functional, cell-based
Method in brief: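 PaCa3 cells in serum medium, exposed 24 h (10, 25, 50 μM tested). Cells fixed in 1% formaldehyde, held in 70% ethanol, permeabilized with 0.1% Triton X-100. TdT/FITC-dUTP labelling 90 min at 37 °C, then propidium iodide 2.5 μg/ml with RNase. Percent apoptotic cells by flow cytometry.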

[15] = Cytotoxicity against human MDA-MB-231 cells assessed as reduction in cell viability after 24 hrs in presence of 10% fetal calf serum by MTS assay; assay type: functional, cell-based; details: MDA-MB-231, 24 h; method in brief: as §1
LNCaP = test: Cytotoxicity against human LNCAP cells assessed as reduction in cell viability after 48 hrs in presence of 10% fetal calf serum by MTS assay; assay type: functional, cell-based; method in brief: as §1
[16] = Induction of apoptosis in human Paca3 cells assessed as viable cells in absence of 10% fetal calf serum at 10 uM after 24 hrs by annexin V-FITC/propidium iodide staining-based flow cytometry (reference value: 91.1 +/- 0.7%); assay type: functional
[17] = Induction of apoptosis in human Paca3 cells assessed as necrotic cells in presence of 10% fetal calf serum at 25 uM after 24 hrs by annexin V-FITC/propidium iodide staining-based flow cytometry (reference value: 0.6 +/- 0.4%); assay type: functional
[18] = Induction of apoptosis in human Paca3 cells assessed as early apoptotic cells in presence of 10% fetal calf serum at 25 uM after 24 hrs by annexin V-FITC/propidium iodide staining-based flow cytometry (reference value: 5.6 +/- 0.3%); assay type: functional
[19] = Displacement of [3H]-DTG from sigma 2 receptor in rat liver after 120 mins by scintillation counting analysis
Method in brief: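 Rat liver homogenate (150 µg) incubated 120 min at room temperature with 3 nM [³H]-DTG in 50 mM Tris-HCl pH 8.0. (+)-Pentazocine 100 nM masked S1R; haloperidol 10 µM defined nonspecific binding. Ki by Cheng–Prusoff from IC50.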

[20] = Cytotoxicity against human SUM159 cells assessed as reduction in cell viability after 24 hrs in presence of 10% fetal calf serum by MTS assay; assay type: functional, cell-based; details: SUM-159-PT; method in brief: as §1
[21] = Cytotoxicity against human Paca3 cells assessed as reduction in cell viability after 48 hrs in presence of 10% fetal calf serum by MTS assay; assay type: functional, cell-based; details: Paca3, 48 h; method in brief: as §1

Ki [5]: 0.012 µM
inhibition [11]: Active
Ki [19]: 0.022 µM
SMILES: C/C(=C\CN1CCC(Cc2ccccc2)CC1)c1ccc2ccccc2c1
Activity (Capan-2): Active
IC50 [1]: 60.6 µM
Activity (U-87MG ATCC): Active
IC50 [2]: 61.1 µM
IC50 [3]: 7 µM
Activity (PC-3): Active
Activity [4]: 0.3%
Activity (MDA-MB-231): Active
IC50 [6]: 9.61 µM
IC50 [7]: 9.58 µM
IC50 [8]: 10.5 µM
IC50 [9]: 49.8 µM
IC50 [10]: 52.6 µM
Activity [12]: 22.4%
Activity [13]: 10.9%
Activity [14]: 34.1%
Activity (Paca3): Active
IC50 [15]: 64.9 µM
Activity (LNCaP): Active
Activity [16]: 71.6%
Activity [17]: 0.4%
Activity [18]: 43.1%
IC50 [20]: 58.3 µM
IC50 [21]: 28.7 µM
